The sample as a whole holds a higher share of hits than the screen did.
RORa inhibitor – blocks the human nuclear receptor RORA; CHO-K1 Gal4-RORA LBD luciferase reporter, luminescence; inhibition, % at 10 µM; actives 0.43% (n = 65,000);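 active = inhibition above the mean of all tested compounds plus 3 SD, cut at about 52% in these data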
Target sequence (P35398 whole entry, looked up, the tested form may be a part): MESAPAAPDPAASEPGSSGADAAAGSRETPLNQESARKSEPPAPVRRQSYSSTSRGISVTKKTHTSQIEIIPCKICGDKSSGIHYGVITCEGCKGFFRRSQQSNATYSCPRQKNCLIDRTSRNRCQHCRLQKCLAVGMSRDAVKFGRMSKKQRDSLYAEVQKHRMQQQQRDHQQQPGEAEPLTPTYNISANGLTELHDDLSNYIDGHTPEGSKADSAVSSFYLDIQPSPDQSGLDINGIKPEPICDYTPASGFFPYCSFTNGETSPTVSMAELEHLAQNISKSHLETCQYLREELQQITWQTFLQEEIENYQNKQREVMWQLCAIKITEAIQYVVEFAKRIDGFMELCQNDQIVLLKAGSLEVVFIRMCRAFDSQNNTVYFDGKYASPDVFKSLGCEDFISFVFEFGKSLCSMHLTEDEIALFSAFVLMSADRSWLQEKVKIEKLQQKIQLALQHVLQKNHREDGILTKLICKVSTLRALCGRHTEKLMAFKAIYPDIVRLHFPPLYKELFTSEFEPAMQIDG
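Test system – CHO-K1 Gal4-RORA LBD luciferase reporter cells · Schedule – 20 h at 37 °C · Signal – luminescence from basal luciferase reporter expression · Measure – percent inhibition of basal reporter luminescence, control-normalized · Control set – -RORA mock-transfected DMSO wells 100%, +RORA DMSO wells 0%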
Of the large screens only hits and unclear results are named; the others gave an inactive call.

COC(=O)c1sc(NC(=O)c2ccoc2C)nc1C	none
COc1ccccc1NC(=O)COc1ccc(/C=N/n2cnnc2)cc1OC	none
COCCNC(=O)c1cc(-c2ccccc2OC)on1	none
Cc1ccc(NC(=O)c2ocnc2C)cc1Cl	none
Cn1c(=O)oc2cc(S(=O)(=O)NCC3CCCO3)ccc21 (stereo not drawn)	none
N#Cc1c(NC(=O)CSc2ncnc3sccc23)oc(-c2ccco2)c1-c1ccco1	none
CCC(C)NC(=O)c1cc(-c2ccc(OC)cc2)on1 (stereo not drawn)	none
COC(=O)c1ccc2ccn(CC(=O)NC(C)C)c2c1	none
CC(C)(C)n1ncc2c(=O)n(CC(=O)NCc3ccc(F)cc3)cnc21	none
CC1CCCC(C)N1C(=O)c1cc(-c2cccs2)on1 (stereo not drawn)	none
Cc1ccc(C)n1/N=C1/NC(=O)CS1	none
Cc1cccc(N2CC(C(=O)Nc3ccc4c(c3)OCO4)CC2=O)c1C (stereo not drawn)	none
COc1cc(/C=N/O)ccc1OCc1ccc(C(=O)O)cc1	RORa inhibitor 89.4
Cc1cc(N2CCN(c3nc4ccccc4s3)CC2)n2ncnc2n1	RORa inhibitor 75.1
Cc1ccc(-c2noc(CCCC(=O)Nc3cccnc3)n2)cc1	RORa inhibitor 53
CCCCCOC(=O)c1[nH]c2c(c1C)C(=O)CC(c1ccco1)C2 (stereo not drawn)	RORa inhibitor 54.3
c1ccc(-n2ncc3c(NC4CCCCCC4)ncnc32)cc1	none
COc1ccc(-n2c(=O)c3ccccc3n(CC(=O)NC3CCCC3)c2=O)c(OC)c1	none
O=C(COc1ccccc1)n1nc(-c2ccc(Cl)cc2)nc1NCc1ccco1	none
COc1ccc(-c2csc(N3CCOCC3)n2)cc1OC	none
CCOC(=O)c1[nH]c(C)c(C(=O)Nc2ccccc2C)c1C	none
COc1cccc(Nc2nc(-c3sc(N)nc3C)cs2)c1	none
Cc1cccc(N(Cc2cc3ccccc3[nH]c2=O)C(=O)c2ccco2)c1C	none
O=C(C1CCCN(S(=O)(=O)c2ccccc2)C1)N1CCCc2ccccc21 (stereo not drawn)	none
CSc1ccc(CNc2ccccn2)cc1	none
CC(=O)Cc1nsc(Nc2ccc3c(c2)OCCO3)n1	none
CCc1c(C)nc2ncnn2c1NCCc1ccc(OC)cc1	RORa inhibitor 75
COc1cc(OC)cc(-c2cc3nc(C)c(CCC(=O)O)c(C)n3n2)c1	RORa inhibitor 76.7
Cc1nnc2c3cnn(-c4ccc(Cl)cc4)c3ncn12	none
O=c1cc(N2CCc3ccccc32)[nH]c(=O)n1Cc1ccc(F)cc1	none

Bioassay records: PubChem BioAssay, The Scripps Research Institute Molecular Screening Center
